We go through twelve molecules from ChEMBL document CHEMBL1143725, “Alvaradoins E-N, antitumor and cytotoxic anthracenone C-glycosides from the leaves of Alvaradoa haitiensis” (J Nat Prod, 2007).

Assay [1] relates to KB. Briefly: Cytotoxicity against human KB cells. The assay is classed as functional, cell-based. The method, boiled down:
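Human oral epidermoid carcinoma (KB) cells were tested following previously established protocols. EC50 values were reported in μM as mean ± SEM from three separate experiments.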

Assay [2] relates to P388. The assay is described as follows: Antitumor activity in P388 cells xenografted mouse at 0.4 mg/kg body weight, ip for 5 days/week relative to control. The assay is classed as functional. The settings on record: route intraperitoneal. The method, boiled down:
(§1)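 Mice carried murine P388 lymphocytic leukemia cells implanted intraperitoneally. Treatment was given i.p. daily, 5 days per week. Activity was expressed as % T/C, treated versus control.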

The test system of assay [3] is P388. Briefly: Antitumor activity in iv dosed mouse implanted with P388 xenografts. The assay is classed as functional, organism-based. The method, boiled down: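 This was a P388 murine lymphocytic leukemia model in which both the leukemia cells and the treatment were delivered intravenously.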
The subject of assay [4] is P388. The assay is described as follows: Antitumor activity in P388 cells xenografted mouse at 0.2 mg/kg body weight, ip for 5 days/week relative to control. The assay is classed as functional. The conditions noted are these: route intraperitoneal. The method, boiled down: as §1

Activity calls are given as the source filed them. The rule behind the calls is not given here.

Broadly, the EC50 is the midpoint of the concentration-response curve. A low value points to an effect from little substance. `CC(C)=CC(=O)O[C@@H]1[C@H](O)[C@@H](O)[C@@H]([C@H]2c3cccc(O)c3C(=O)c3c(O)cc(C)cc32)O[C@@H]1O` [ALVARADOIN L] returned an EC50 in assay [1] of 0.59 µM.

With `CC(C)=CC(=O)O[C@@H]1[C@H](O)[C@@H](O)[C@@H]([C@@H]2c3cccc(O)c3C(=O)c3c(O)cc(C)cc32)O[C@@H]1O` [ALVARADOIN K], a half-maximal effect in assay [1] (EC50) was put at 0.27 µM.

Molecule `Cc1cc(O)c2c(c1)C(=O)c1cccc(O)c1C2=O` [CHRYSOPHANOL] gave an EC50 in assay [1] of more than 20 µM.

Molecule `CC(=O)O[C@H]1O[C@H]([C@@H]2c3cccc(O)c3C(=O)c3c(O)cc(C)cc32)[C@H](O)[C@@H](OC(=O)C=C(C)C)[C@H]1O` [ALVARADOIN G] registered an EC50 in assay [1] of 0.65 µM.

In turn, `CC(=O)O[C@H]1O[C@H]([C@@]2(O)c3cccc(O)c3C(=O)c3c(O)cc(C)cc32)[C@H](O)[C@@H](OC(=O)C=C(C)C)[C@H]1O` [ALVARADOIN I] yielded an EC50 in assay [1] of 12.5 µM.

In the case of `CC(=O)O[C@H]1O[C@H]([C@@H]2c3cccc(O)c3C(=O)c3c(O)cc(C)cc32)[C@H](O)[C@@H](O)[C@H]1O` [ALVARADOIN F], in assay [2], the Activity was 115%. The outcome in assay [3] was inactive. Further, the EC50 in assay [1] is 0.065 µM.

Molecule `CC(C)=CC(=O)O[C@@H]1[C@@H](O)[C@@H]([C@H]2c3cccc(O)c3C(=O)c3c(O)cc(C)cc32)O[C@H](O)[C@@H]1O` [ALVARADOIN M] registered an EC50 in assay [1] of 0.38 µM.

In assay [4], `CC(=O)O[C@@H]1O[C@@H]([C@H]2c3cccc(O)c3C(=O)c3c(O)cc(C)cc32)[C@H](O)[C@@H](O)[C@H]1O` [ALVARADOIN E] showed an Activity of 125%. The outcome in assay [3] was inactive. Further, in assay [1], a half-maximal response (EC50) required 0.05 µM.

Take `CC[C@@]1(O)C(=O)OCc2c1cc1n(c2=O)Cc2cc3ccccc3nc2-1` [CAMPTOTHECIN]: in assay [1], the EC50 worked out at 0.0036 µM.

The molecule `CC(=O)O[C@@H]1O[C@@H]([C@H]2c3cccc(O)c3C(=O)c3c(O)cc(C)cc32)[C@H](O)[C@@H](OC(=O)C=C(C)C)[C@H]1O` [ALVARADOIN H] showed an EC50 in assay [1] of 1.07 µM.

For the molecule `CC(=O)O[C@H]1O[C@H]([C@]2(O)c3cccc(O)c3C(=O)c3c(O)cc(C)cc32)[C@H](O)[C@@H](OC(=O)C=C(C)C)[C@H]1O` [ALVARADOIN J], a half-maximal effect in assay [1] (EC50) was put at 15.9 µM.

Turning to `CC(=O)O[C@H]1O[C@H]([C@]2(O)c3cccc(O)c3C(=O)c3c(O)cc(C)cc32)[C@H](O)[C@@H](O)[C@H]1O` [ALVARADOIN N], the midpoint of the response in assay [1], the EC50, lay at 2.94 µM.
